Assay results of several laboratories.
Each line is one published result; the experiments were not run side by side.
Cell line: HepG2
Read-out: cell growth or viability

CCn1cc(-c2nc(C)no2)c(=O)c2cc(F)c(N3CCC(CN4CCOCC4)CC3)cc21 — EC50 (ATP luminescence; 48 h): > 40 µM
COc1ccc(-c2cc(-c3ccc4oc(=O)cc(C)c4c3O)nc(N)n2)cc1 — inhibition (MTT; 8 µg/mL; 72 h): 0%
CCn1cc(-c2nc(C)no2)c(=O)c2cc(F)c(N3CCCCC3)cc21 — EC50 (ATP luminescence; 48 h): > 40 µM
CCOC(=O)c1ccc(NC(=O)C2=C3C(=Nc4ccccc43)NC2=O)cc1 — viability (MTT; 50 µM; 24 h): 42.7%
O=C(CN1C(=O)/C(=C/c2cccc(Cl)c2)SC1=S)Nc1ccccc1 — inhibition (MTT; 10 µM): 10%
Cc1cc(=O)oc2ccc(-c3cc(-c4ccc(Br)cc4)nc(N)n3)c(O)c12 — inhibition (MTT; 128 µg/mL; 72 h): 20%
COc1cc2ncnc(Nc3ccc(F)c(Cl)c3)c2cc1NC(=O)N/N=C/CN(C)C — IC50 (MTT; 72 h): 2.08 µM
COc1ccc(NC(=O)c2c(Nc3ccccc3)sc(C#N)c2NC(=O)CNc2ccc([N+](=O)[O-])cc2)cc1 — viability (SRB; 1 nM; 48 h): 100%
CCOC(=O)c1ccc(-n2c(N)c(C#N)c(CC#N)c(C#N)c2=O)cc1 — viability (MTT; 6.25 µM; 24 h): 71.8%
Cc1ccc(/C=N/NC(=O)c2ccc(Nc3cc(C)nc4c(O)cccc34)cc2)cc1 — inhibition (MTT; 20 µM): 41.3%
Clc1ccccc1-c1nc2ccccc2[nH]1 — IC50 (MTT; 48 h): 31.5 µM
Cc1cc(Nc2ccc(C(=O)N/N=C/c3ccccc3)cc2)c2cccc(O)c2n1 — inhibition (MTT; 20 µM): 48.9%
CCOC(=O)c1ccc(-n2c(C)cc(/C=C/c3ccc(OCC)cc3)c(C#N)c2=O)cc1 — viability (MTT; 50 µM; 24 h): 53.1%
Cc1cc(=O)oc2ccc(-c3cc(-c4ccccc4)nc(N)n3)c(O)c12 — inhibition (MTT; 128 µg/mL; 72 h): 20%
CCOC(=O)c1ccc(-n2c(C)cc(/C=C/c3ccc(OC)cc3)c(C#N)c2=O)cc1 — viability (MTT; 50 µM; 24 h): 58.1%
Cc1ccc2nc(-c3ccc([N+](=O)[O-])cc3)[nH]c2c1 — IC50 (MTT; 48 h): 18.6 µM
O=C(CN1C(=O)/C(=C/c2cccc(Br)c2)SC1=S)Nc1ccccc1 — inhibition (MTT; 10 µM): 12.7%
CCOC(=O)c1ccc(N2C(N)=C(C#N)C3(C(=O)Nc4ccccc43)C(C#N)=C2O)cc1 (stereo not shown) — viability (MTT; 50 µM; 24 h): 17.9%
C=CCn1c(-c2ccc(Cl)cc2)nc2ccccc21 — IC50 (MTT): 58.9 µM
CN1CCN(CCn2cccc2/C=N/NC(=O)Nc2cc3c(Nc4ccc(F)c(Cl)c4)ncnc3cc2O[C@H]2CCOC2)CC1 — IC50 (MTT; 72 h): 0.15 µM
CCn1cc(-c2nc(C)no2)c(=O)c2cc(F)c(N3CCC(Cc4ccccc4)CC3)cc21 — EC50 (ATP luminescence; 48 h): > 40 µM
CC(=O)Nc1cccc(-n2c(=O)n(C3CC3)c(=O)c3c(Nc4ccc(I)cc4F)n(C)c(=O)c(C)c32)c1 — viability (resazurin; 780 pM; 72 h): 99.5%
Cc1ccc2nc(-c3ccccc3O)[nH]c2c1 — IC50 (MTT; 48 h): 26.1 µM
COc1ccc(NC(=O)c2c(Nc3ccccc3)sc(C(=O)NN=Cc3cc(OC)c(OC)c(OC)c3)c2NC(C)=O)cc1 — viability (SRB; 100 µM; 48 h): 33.9%
Cc1cc(=O)oc2ccc(-c3cc(-c4cccc(Cl)c4)nc(N)n3)c(O)c12 — inhibition (MTT; 2 µg/mL; 72 h): 0%
O=C(CN1C(=O)/C(=C/c2ccccc2Cl)SC1=S)Nc1ccccc1 — inhibition (MTT; 10 µM): 11%
COc1ccc(NC(=O)c2c(Nc3ccccc3)sc(C#N)c2NC(=O)CNc2ccccc2Cl)cc1 — viability (SRB; 10 µM; 48 h): 79.2%
Cc1ccc2nc(-c3ccc(F)cc3)[nH]c2c1 — IC50 (MTT; 48 h): 80.4 µM
COc1ccc(NC(=O)c2c(Nc3ccccc3)sc(C(=O)NN=Cc3ccc(Br)cc3)c2NC(C)=O)cc1 — viability (SRB; 1 µM; 48 h): 85.2%
O=[N+]([O-])c1ccc(-c2nc3ccccc3n2Cc2ccccc2)cc1 — IC50 (MTT): 7.8 µM
CCOC(=O)c1ccc(-n2c(-c3ccc(C)cc3)cc(-c3ccc(O)cc3)c(C#N)c2=O)cc1 — viability (MTT; 12.5 µM; 24 h): 50.4%
CCn1cc(-c2nc(C)no2)c(=O)c2cc(F)c(N3CCC(c4ccccc4)CC3)cc21 — EC50 (ATP luminescence; 48 h): > 40 µM
COc1ccc(NC(=O)c2c(Nc3ccccc3)sc(C(=O)NN=Cc3ccc(Cl)cc3)c2NC(C)=O)cc1 — viability (SRB; 1 nM; 48 h): 100%
CCOC(=O)c1ccc(-n2c(C)cc(C)c(C#N)c2=O)cc1 — viability (MTT; 3.125 µM; 24 h): 100%
COc1ccc(NC(=O)c2c(Nc3ccccc3)sc(C#N)c2NC(=O)CNc2ccc(Br)cc2)cc1 — viability (SRB; 0.1 µM; 48 h): 70.4%
COc1cc2c(c(OC)c1OC)-c1ccc(OC)c(=O)cc1[C@@H](NC(C)=O)CC2 — inhibition (MTT; 10 µM): 56.4%
COc1ccc(NC(=O)c2c(Nc3ccccc3)sc(C(=O)NN=Cc3ccccc3)c2NC(C)=O)cc1 — viability (SRB; 0.1 µM; 48 h): 78.1%
COc1ccc(-c2nc3ccccc3[nH]2)cc1O — IC50 (MTT; 48 h): 64.2 µM
COc1ccc(NC(=O)c2c(Nc3ccccc3)sc(C#N)c2NC(=O)CNc2ccc(O)cc2)cc1 — viability (SRB; 0.1 µM; 48 h): 85.6%
Clc1ccc(-c2nc3ccccc3n2Cc2ccccc2)cc1 — IC50 (MTT): 47.2 µM
